1 molecule from ChEMBL document CHEMBL4342523, “Discovery and Development of S6821 and S7958 as Potent TAS2R8 Antagonists” (J Med Chem, 2020) can be followed below.

The target of data set [1] is T1, Taste receptor type 2 member 8 (Homo sapiens) (UniProt Q9NYW2).
T1 sequence (whole entry): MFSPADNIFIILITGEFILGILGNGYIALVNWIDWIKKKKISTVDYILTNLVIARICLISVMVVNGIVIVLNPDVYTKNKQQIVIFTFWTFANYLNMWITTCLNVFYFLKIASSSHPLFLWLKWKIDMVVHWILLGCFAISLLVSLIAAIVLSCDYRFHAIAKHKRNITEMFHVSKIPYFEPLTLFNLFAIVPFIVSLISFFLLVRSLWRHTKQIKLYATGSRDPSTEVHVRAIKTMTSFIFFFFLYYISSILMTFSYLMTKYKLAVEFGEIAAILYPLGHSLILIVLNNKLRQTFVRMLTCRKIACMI
Put plainly: Reversible antagonist activity at recombinant human TAS2R8 assessed as recovery of suppression of andrographolide-induced intracellular calcium level at 1 uM preincubated for 60 secs followed by andrographolide addition measured after 5 mins washout period using Fura-2AM dye by cell-based fluorescent microscopic analysis. It is filed as functional. The method, boiled down: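 TAS2R8 stable cells grown overnight on Matrigel-coated coverslips, loaded with 3 μg/mL Fura-2AM 1 h at RT in HBSS; ratiometric imaging under continuous HBSS perfusion with 100 μM andrographolide. Inhibitor 1 μM applied 60 s before and during agonist; 5 min HBSS washout between applications; only cells with initial ΔF/F > 0.5 analysed; mean and per-cell peak responses, 136 cells, 3 experiments.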

The nature of data set [2]: Maternal toxicity in po dosed Sprague-Dawley rat assessed as effect on embryo and fetal development administered via gavage during gestation period. It is filed as ADME, organism-based. As to conditions: female, in vivo.
The nature of data set [3]: Stability of the compound in pH 5 buffer assessed as parent compound remaining measured after 24 hrs at room temperature. It is filed as physicochemical. Conditions: read-out: Stability.
Data set [4] in a line: Stability of the compound in pH 2.8 buffer assessed as parent compound remaining measured after 24 hrs at room temperature. As to conditions: read-out: Stability. It is filed as physicochemical.
The target in data set [5] is T2, Taste receptor type 2 member 14 (Homo sapiens) (UniProt Q9NYV8).
T2 sequence (whole entry): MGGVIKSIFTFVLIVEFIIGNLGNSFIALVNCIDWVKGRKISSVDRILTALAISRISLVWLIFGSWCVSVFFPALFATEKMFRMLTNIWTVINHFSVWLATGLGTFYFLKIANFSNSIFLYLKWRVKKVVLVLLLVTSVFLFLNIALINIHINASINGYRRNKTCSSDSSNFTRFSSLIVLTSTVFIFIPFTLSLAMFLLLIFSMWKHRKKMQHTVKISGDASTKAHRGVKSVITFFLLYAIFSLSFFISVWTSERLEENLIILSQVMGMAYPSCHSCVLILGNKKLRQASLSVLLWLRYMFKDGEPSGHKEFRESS
Put plainly: Agonist activity at TAS2R14 (unknown origin) at 25 uM by transiently expressed cell-based assay.

The NOAEL is the highest tested level that showed no adverse finding.

The source made the active and inactive calls. No cut-off for these calls is given here. Some results are limits rather than exact numbers.

As for `Cc1noc(C)c1Cn1cc(N2C(=O)CN(Cc3cccc(O)c3)C2=O)cn1`, the inhibition entry in data set [1] was “Active”. Further, in data set [2], the NOAEL is 1000 mg/kg. The remaining at 24 h in data set [3] and in data set [4] was above 99% each time. Further, the result in data set [5] was Active.
